Measurements published in ChEMBL document CHEMBL3244139, “Antiarrhythmic activity of p-hydroxy-N-(2-diethylaminoethyl) benzamide (the p-hydroxy isostere of procainamide) in dogs and mice” (J Med Chem, 1977).
Active and inactive are the calls of the source. No cut-off for these calls is given here.

Experiments:
Mus musculus [1] = assay: Antiarrhythmic activity in ICR mouse assessed as protection against chloroform-induced ventricular fibrillation at 100 mg/kg, ip; assay type: functional, organism-based; design: dose 100 mg/kg; details: Heart
Method in brief: (§1)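 ICR male mice, 28-35 days old, average weight 25 g, dosed ip. After 10 min they were placed in a chloroform jar and anesthetized. A mouse counted as protected if no intermittent or continuous ventricular fibrillation appeared before breathing ceased. Definite fibrillation counted as unprotected even if it later changed rhythm. Eight mice per dose.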

Mus musculus [2] = assay: Antiarrhythmic activity in ICR mouse assessed as protection against chloroform-induced ventricular fibrillation at 233 to 240 mg/kg, ip; assay type: functional; method in brief: as §1
Canis familiaris [3] = assay: Antiarrhythmic activity in aconitine-induced mongrel dog arrhythmic model assessed as mean arterial blood pressure measured at end of infusion at 50 +/- 24 mg/kg, iv (reference value: 70 +/- 8 mmHg); assay type: functional, Canis lupus familiaris, Artery
Plasma [4] = assay: Plasma concentration in mongrel dog at 50 +/- 24 mg/kg, iv; assay type: ADME, organism-based, Canis lupus familiaris; design: route intravenous; details: in vivo
Method in brief: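 Plasma withdrawn from each aconitine-treated dog when iv infusion was discontinued; drug measured by TLC densitometry.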

Canis familiaris [5] = assay: Antiarrhythmic activity in aconitine-induced mongrel dog arrhythmic model assessed as decrease in ventricular rate rate measured at end of infusion at 50 +/- 24 mg/kg, iv (reference value: 205 +/- 65 BPM); assay type: functional, Canis lupus familiaris, Heart
Canis familiaris [6] = assay: Antiarrhythmic activity in aconitine-induced mongrel dog arrhythmic model assessed as atrial rate measured at end of infusion at 50 +/- 24 mg/kg, iv; assay type: functional, Canis lupus familiaris, Heart
Plasma [7] = assay: Drug metabolism in mongrel dog assessed as ester of p-acetoxy-N-(2-diethylaminoethyl)benzamide level in plasma; assay type: ADME, cell-free, Canis lupus familiaris
Method in brief: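 Dog plasma taken at end of infusion was extracted as for the phenol but without internal standard. Spotted on silica gel F254 TLC, developed with acetone-methanol (1:1), and quantified by densitometry.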

Canis familiaris [8] = assay: Antiarrhythmic activity in aconitine-induced mongrel dog arrhythmic model assessed as decrease in ventricular rate rate at 50 +/- 24 mg/kg, iv after 20 +/- 3 mins from end of infusion (reference value: 205 +/- 65 BPM); assay type: functional, Canis lupus familiaris, Heart
Canis familiaris [9] = assay: Antiarrhythmic activity in aconitine-induced mongrel dog arrhythmic model assessed as atrial rate at 50 +/- 24 mg/kg, iv after 20 +/- 3 mins from end of infusion; assay type: functional, Canis lupus familiaris, Heart
[10] = Stability in human plasma assessed as hydrolysis at 20 ug/ml after 5 mins at room temperature; assay type: ADME, cell-free; details: read-out: Drug degradation
Method in brief: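 Ester at 20 µg/ml held in fresh human plasma for 5 min at room temperature. Comparison conditions: plasma plus 10^-5 M physostigmine, and saline. Standards extracted and measured by TLC densitometry.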

Structure (SMILES): CCN(CC)CCNC(=O)c1ccccc1
- Activity (Mus musculus [1]): inactive
- Activity (Mus musculus [2]; Heart): inactive

Structure (SMILES): CCN(CC)CCNC(=O)c1ccc(OC(C)=O)cc1.Cl
- Activity (Canis familiaris [3]): 70 mmHg
- Cp (Plasma [4]): < 500 ng/mL
- Activity (Canis familiaris [5]): 173 bpm
- Activity (Canis familiaris [6]): 173 bpm
- Drug metabolism (Plasma [7]): < 0.5 µg/mL
- Activity (Canis familiaris [8]): 183 bpm
- Activity (Canis familiaris [9]): 373 bpm
- metabolised at 5 min, 20 ug/ml [10]: 60%

Structure (SMILES): CCN(CC)CCNC(=O)c1ccc([N+](=O)[O-])cc1.Cl
- Activity (Mus musculus [2]; dose mg/kg 233-240, route intraperitoneal): 38%
